In ChEMBL document CHEMBL1138348, “A p-[18F]fluoroethoxyphenyl bicyclic nucleoside analogue as a potential positron emission tomography imaging agent for varicella-zoster virus thymidine kinase gene expression” (J Med Chem, 2007):

How the values were obtained:
[1] = target: T1, Thymidine kinase, cytosolic (Homo sapiens, UniProt P04183); experiment: Inhibition of human cytosolic thymidine kinase 1
T1 sequence (P04183 whole entry): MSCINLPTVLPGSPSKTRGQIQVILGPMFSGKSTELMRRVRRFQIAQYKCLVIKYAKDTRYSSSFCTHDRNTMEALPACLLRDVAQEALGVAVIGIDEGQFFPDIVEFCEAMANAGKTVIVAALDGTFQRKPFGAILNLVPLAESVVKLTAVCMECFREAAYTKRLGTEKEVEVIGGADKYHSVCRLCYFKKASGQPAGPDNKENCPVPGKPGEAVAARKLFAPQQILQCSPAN
How it was run: (§1)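 Purified recombinant VZV TK (7.75 ng), HSV-1 TK (226 ng) or human cytosolic TK-1 (455 ng) in 50 mM Tris-HCl pH 8.0, 2.5 mM MgCl2, 10 mM DTT, 2.5 mM ATP, 1 mg/mL BSA, 10 mM NaF, with 1 µM final [CH3-3H]dThd substrate. Incubated 30 min at 37 °C with varied compound concentrations; the reaction was linear over this time. Product bound on DE-81 filters, washed, and counted by liquid scintillation. Result reported as IC50.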

[2] = Inhibition of HSV1 thymidine kinase; parameters: species or system Human alphaherpesvirus 1; how it was run: as §1
[3] = Inhibition of Varicella zoster virus thymidine kinase; parameters: species or system Human alphaherpesvirus 3; how it was run: as §1

IC50 [1] | IC50 [2] | IC50 [3] | Compound
> 500 µM | > 500 µM | 0.4 µM | O=c1nc2oc(-c3ccc(O)cc3)cc2cn1[C@H]1C[C@H](O)[C@@H](CO)O1
> 500 µM | > 500 µM | 1.5 µM | COc1ccc(-c2cc3cn([C@H]4C[C@H](O)[C@@H](CO)O4)c(=O)nc3o2)cc1
> 500 µM | > 500 µM | 4.2 µM | O=c1nc2oc(-c3ccc(OCCF)cc3)cc2cn1[C@H]1C[C@H](O)[C@@H](CO)O1
